Scp-1 inhibitor – Scp-1 phosphatase inhibitors, primary screen, biochemical, colorimetric, uHTS; Recombinant Scp1, phosphopeptide, malachite green phosphate absorbance; inhibition, % at 20 µM; actives 0.88% (n = 340,000);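 active = inhibition above about 50% at 20 µM, limit read from the data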;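 also: plate controls were DMSO wells with enzyme for no effect and wells lacking enzyme for full effect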
Target sequence (Q9GZU7 76-261 limits assumed): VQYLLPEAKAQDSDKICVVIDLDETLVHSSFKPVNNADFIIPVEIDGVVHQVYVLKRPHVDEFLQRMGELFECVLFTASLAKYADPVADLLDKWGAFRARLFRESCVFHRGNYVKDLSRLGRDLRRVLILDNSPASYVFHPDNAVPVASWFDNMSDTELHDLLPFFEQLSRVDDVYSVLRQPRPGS
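System: SCP-1 catalytic domain; Reagent: Phospho 17-mer peptide substrate; Doses: one concentration, 20 µM, with 1.0% DMSO; Incubation: 45 min room-temperature reaction, 5 min colour, 30 min stabiliser; Signal: Phosphate-binding colour reagent, absorbance read at 630 nm.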
STEP block – STEP phosphatase inhibitors, primary screen, biochemical, fluorescence intensity, uHTS | Tyrosine-protein phosphatase non-receptor type 5 (Homo sapiens), P54829 | recombinant STEP, OMFP fluorogenic substrate | inhibition, % at 20 µM | actives 0.25% (n = 360,000);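 active = inhibition at 20 µM, scaled per plate between control wells, above about 37%, limit read from the data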;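 also: 0% = DMSO with enzyme and substrate and 100% = substrate only without enzyme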
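material = STEP tyrosine phosphatase | reagent = fluorogenic phosphatase substrate OMFP at 25 µM final | doses = single compound dose of 20 µM, 1% DMSO final | schedule = 20 min reaction, room temperature, in the dark | measured by = fluorescence, 480/540 nm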
LMPTP inh – LMPTP phosphatase inhibitors, primary screen, biochemical, fluorescence intensity, uHTS; Low molecular weight phosphotyrosine protein phosphatase (Homo sapiens), P24666; recombinant LMPTP-A, OMFP fluorogenic substrate; inhibition, % at 20 µM; actives 0.22% (n = 360,000);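 active = compounds that cut the enzyme signal by at least half of the control window in the single-dose screen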;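 also: plate controls were DMSO wells with enzyme plus substrate for no effect and substrate without enzyme for full effect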
Target sequence (P24666 whole entry, looked up): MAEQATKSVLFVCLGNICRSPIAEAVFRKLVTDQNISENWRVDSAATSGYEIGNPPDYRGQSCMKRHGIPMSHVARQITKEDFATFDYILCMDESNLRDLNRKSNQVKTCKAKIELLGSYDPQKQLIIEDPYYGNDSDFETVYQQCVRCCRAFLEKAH
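Test system: LMPTP-A phosphatase enzyme; input: 0.625 nM LMPTP-A final; reagent: OMFP substrate, 400 µM final; compound dosing: 20 µM single dose, 3% DMSO; incubation: 50 min dark incubation at room temperature; measured by: endpoint fluorescence intensity from OMFP dephosphorylation; measure: % inhibition relative to no-enzyme and uninhibited control wells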
SUMO1-SIM PPI – modulators of SUMO1 protein-protein interactions, primary screen, biochemical, uHTS. Small ubiquitin-related modifier 1 (Homo sapiens), P63165. SUMO1 binding to a labelled peptide, TR-FRET, 1 h. inhibition, % at 20 µM. actives 0.33% (n = 360,000); in the data active = inhibition above about 37%
Target sequence (P63165 whole entry, looked up): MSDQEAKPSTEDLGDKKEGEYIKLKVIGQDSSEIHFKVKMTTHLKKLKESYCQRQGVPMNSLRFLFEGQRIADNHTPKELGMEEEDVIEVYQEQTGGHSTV
DNMT1 block – human DNMT1 methyltransferase inhibitors, primary screen, biochemical, molecular beacon, fluorescence, HinP1I cleavage, uHTS. actives 0.83% (n = 360,000). inhibition (reported as % activation of signal), % at 10 µM. DNA (cytosine-5)-methyltransferase 1 (Homo sapiens), P26358. AID 588458, 2011; in the data active = inhibition above about 50%
Scp1 confirm – Scp-1 phosphatase inhibitors, retest, confirmation, biochemical, colorimetric, single concentration. shares compounds with Scp-1 inhibitor. recombinant SCP-1 catalytic domain, phosphate release, malachite green absorbance. inhibition, % at 20 µM. actives 61% (n = 2,500). AID 540281, 2011;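 also: plate controls were DMSO with enzyme for no effect and buffer wells lacking enzyme for full effect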
Scp-1 MG ctr – colorimetric readout interference by compounds, confirmation, artefact control for Scp-1 inhibitor project, biochemical, single concentration | shares compounds with Scp-1 inhibitor | Colorimetric interference counterscreen, malachite green absorbance 630 nm | apparent inhibition (interference), % at 20 µM | 2,500 tested, under 10 active;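 also: compounds added after enzyme reaction finished so only phosphate colour detection is probed; plate controls were DMSO wells with completed Scp-1 reaction for no effect and substrate wells lacking enzyme for full effect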
Scp1 DSF – Scp-1 binding by thermal shift, confirmation, orthogonal assay for Scp-1 inhibitor project, biophysical, differential scanning fluorimetry. shares compounds with Scp-1 inhibitor. Recombinant SCP1, Sypro Orange thermal shift Tm. thermal shift relative to vanadate control, % at 40 µM. actives 25% (n = 1,500). AID 540329, 2011;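 active = substances whose mean melting-temperature shift, as a percentage of the reference inhibitor's shift, reaches about 5.3%, limit read from the data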;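 also: 0% = Tm of DMSO wells and 100% = Tm with sodium orthovanadate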
* = called active by the depositor; / = no result given. Most compounds without a hit are left out; they make up all but 1.7% or so of the library.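 The calls were made as follows, unless noted: active = inhibition of at least 30% at 20 µM; inactive = the rest.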

SMILES	Scp-1 inhibitor	STEP block	LMPTP inh	SUMO1-SIM PPI	DNMT1 block	Scp1 confirm	Scp-1 MG ctr	others
O=C1CCCN1CCCNS(=O)(=O)c1ccc(Br)cc1	1	-1	-1	-2	3	/	/
O=C(COC(=O)c1cc(=O)[nH]c2ccccc12)NC(=O)NC1CCCCC1	-6	-2	1	-6	1	-19	-16
COc1ccccc1Nc1nnc(SCC(=O)N2CCCC2=O)s1	-4	0	0	-6	0	/	/
O=C(NCC1CCCO1)c1ccc([N+](=O)[O-])o1 (stereo unspecified)	63*	0	-1	-42	0	-26	-18
CCc1nc2ccc(C(=O)Nc3cccc(OC)c3)cn2c1N(C)CCCc1ccccc1	/	-1	6	8	-25	/	/
N=C1/C(=C\c2ccc(Br)o2)C(=O)N=C2SC(CC(=O)N3CCOCC3)=NN12	78*	4	2	28	47	36*	-18	Scp1 DSF=6.8*
O=C(Nc1nnc(SCc2c(Cl)cccc2Cl)s1)C1CC(=O)N(c2ccc3c(c2)OCCO3)C1 (stereo unspecified)	67*	2	4	-1	42	66*	-16	Scp1 DSF=-12
Cc1oc2c(C)c3oc(=O)c(CC(=O)N[C@@H](CCCNC(N)=O)C(=O)O)c(C)c3cc2c1C	52*	25	3	30	33	43*	-7	Scp1 DSF=-7
Cc1cc2ccccn2c1C(=O)c1ccc(N/N=C/c2ccc(C(=O)O)cc2)c([N+](=O)[O-])c1	114*	99*	8	104*	88*	70*	-19	Scp1 DSF=6.4*
COc1ccc(N2CC(C(=O)Nc3nc4ccc(F)cc4s3)CC2=O)c(OC)c1 (stereo unspecified)	-5	1	0	3	-5	7	-7
O=C1c2cccnc2C(=O)N1CO	0	-1	0	-3	3	/	/
N#Cc1cccnc1N1CCN(C(C(=O)NC2CCCC2)c2ccc(F)cc2)CC1 (stereo unspecified)	/	/	0	0	/	/	/
O=C(N/N=C/c1ccco1)c1ccc(NC(=O)c2ccc(Cl)cc2)cc1	77*	10	63*	5	36	40*	-6	Scp1 DSF=0
COc1ccc(-c2nc3ccc(Cl)cn3c2Cc2ccc(C)cc2)cc1OC	/	1	1	6	-13	/	/
COc1ccc(C)cc1N(C(=O)c1snc(C(N)=O)c1N)C(C(=O)NC1CCCCC1)c1ccc(C)o1 (stereo unspecified)	-5	1	1	-4	-2	/	/
CC(C)c1cc(C(=O)NC2CCCCC2)no1	73*	0	0	-2	2	-7	-4
CCOC(=O)C1CCCN(C(=O)c2ccc(Cn3c(=S)[nH]c4cc(C(=O)OC)ccc4c3=O)cc2)C1 (stereo unspecified)	60*	4	1	2	4	31*	-16	Scp1 DSF=-2
Cc1ccc(-c2c(C#N)c(N)n3c(nc4ccccc43)c2C#N)cc1	57*	12	19	-9	-12	14	-19
COc1cc(/C=N/NC(=O)c2cc(-c3ccco3)nc3ccccc23)cc(OC)c1O	8	0	6	-7	-11	/	/
C[C@@H]1COc2cc(N3CCN(Cc4ccccc4F)CC3)ccc2S(=O)(=O)N1	/	/	0	1	/	/	/
NC(=O)Cn1cnc2c(nnn2-c2cccc(Cl)c2)c1=O	-3	1	0	19	7	/	/

Screening results as filed in PubChem.
